Measured values as given in ChEMBL document CHEMBL4184148 (Bioorg Med Chem Lett, 2017).

Key:
[1] = target: Ankyrin repeat and protein kinase domain-containing protein 1 (Homo sapiens) (UniProt Q8NFD2); test: Binding affinity to wild-type human partial length ANKK1 (M1 to A305 residues) expressed in HEK293 cells at 1 uM by Kinomescan method relative to control; format: cell-based
Method in brief: (§1)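 Kinome-wide competition binding panel run by an outside provider, with each compound tested at a single concentration. Activity is read against the kinase panel.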

[2] = target: Mitogen-activated protein kinase kinase kinase 15 (Homo sapiens) (UniProt Q6ZN16); test: Binding affinity to wild-type human partial length MAP3K15 (T625 to L932 residues) expressed in HEK293 cells at 1 uM by Kinomescan method relative to control; format: cell-based
[3] = target: Calcium-dependent protein kinase 1 (Plasmodium falciparum) (UniProt P62344); test: Binding affinity to wild-type Plasmodium falciparum full length CDPK1 (M1 to S524 residues) expressed in HEK293 cells at 1 uM by Kinomescan method relative to control; format: cell-based
[4] = target: Glycogen synthase kinase-3 beta (Homo sapiens) (UniProt P49841); test: Binding affinity to wild-type human full length GSK3B (M1 to T433 residues) expressed in HEK293 cells at 1 uM by Kinomescan method relative to control; format: cell-based
Method in brief: (§2)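 Run as one kinome-wide competition binding panel with each compound at a single fixed concentration. Results were plotted as a kinome-wide selectivity map.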

[5] = target: Activin receptor type-2B (Homo sapiens) (UniProt Q13705); test: Binding affinity to wild-type human ACVR2B (H169 to D504 residues) expressed in Escherichia coli BL21 at 1 uM by Kinomescan method relative to control
[6] = target: Mitogen-activated protein kinase kinase kinase 12 (DLK) (Homo sapiens) (UniProt Q12852); test: Binding affinity to wild-type human full length DLK (M1 to P859 residues) expressed in HEK293 cells at 1 uM by Kinomescan method relative to control
[7] = target: Cyclin-dependent kinase-like 5 (Homo sapiens) (UniProt O76039); test: Binding affinity to wild-type human partial length CDKL5 (M1 to S337 residues) expressed in HEK293 cells at 1 uM by Kinomescan method relative to control; format: cell-based
Cyclin-dependent kinase-like 5 (Homo sapiens), sequence (O76039 whole entry, the tested form may be a part): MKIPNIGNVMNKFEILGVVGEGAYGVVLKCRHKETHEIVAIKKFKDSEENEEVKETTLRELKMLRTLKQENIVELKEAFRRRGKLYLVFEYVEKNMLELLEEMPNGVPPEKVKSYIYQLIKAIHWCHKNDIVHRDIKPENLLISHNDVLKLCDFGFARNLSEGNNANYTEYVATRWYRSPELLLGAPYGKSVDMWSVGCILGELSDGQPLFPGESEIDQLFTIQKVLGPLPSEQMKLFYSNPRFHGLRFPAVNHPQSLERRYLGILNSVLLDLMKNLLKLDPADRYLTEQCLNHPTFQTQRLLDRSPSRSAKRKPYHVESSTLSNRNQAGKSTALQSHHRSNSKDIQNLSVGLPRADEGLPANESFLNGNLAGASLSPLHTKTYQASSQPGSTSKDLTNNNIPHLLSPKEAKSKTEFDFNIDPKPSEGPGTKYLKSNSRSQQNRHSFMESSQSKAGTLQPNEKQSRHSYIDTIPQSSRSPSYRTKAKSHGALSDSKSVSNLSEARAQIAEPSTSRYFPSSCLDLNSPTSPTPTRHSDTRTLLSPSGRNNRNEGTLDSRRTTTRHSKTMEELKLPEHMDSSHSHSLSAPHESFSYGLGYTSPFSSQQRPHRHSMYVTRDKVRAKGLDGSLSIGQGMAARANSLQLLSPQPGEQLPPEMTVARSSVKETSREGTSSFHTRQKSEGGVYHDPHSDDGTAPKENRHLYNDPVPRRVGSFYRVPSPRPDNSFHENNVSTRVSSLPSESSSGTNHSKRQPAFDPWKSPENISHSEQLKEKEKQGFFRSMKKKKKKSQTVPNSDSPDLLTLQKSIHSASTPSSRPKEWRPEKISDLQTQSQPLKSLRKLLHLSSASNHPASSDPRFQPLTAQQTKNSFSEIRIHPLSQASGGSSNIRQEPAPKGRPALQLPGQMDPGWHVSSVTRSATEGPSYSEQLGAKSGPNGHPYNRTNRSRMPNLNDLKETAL

[8] = target: Mitogen-activated protein kinase 4 (Homo sapiens) (UniProt P31152); test: Binding affinity to wild-type human partial length ERK4 (M1 to L365 residues) expressed in Escherichia coli BL21 at 1 uM by Kinomescan method relative to control
[9] = target: Proto-oncogene tyrosine-protein kinase Src (Homo sapiens) (UniProt P12931); test: Binding affinity to wild-type human partial length SRC (L240 to L536 residues) expressed in Escherichia coli BL21 at 1 uM by Kinomescan method relative to control
[10] = target: Dual specificity mitogen-activated protein kinase kinase 1 (Homo sapiens) (UniProt Q02750); test: Binding affinity to wild-type human full length MEK1 (M1 to V393 residues) expressed in HEK293 cells at 1 uM by Kinomescan method relative to control; format: cell-based; method in brief: as §2
Dual specificity mitogen-activated protein kinase kinase 1 (Homo sapiens), sequence (Q02750 whole entry, the tested form may be a part): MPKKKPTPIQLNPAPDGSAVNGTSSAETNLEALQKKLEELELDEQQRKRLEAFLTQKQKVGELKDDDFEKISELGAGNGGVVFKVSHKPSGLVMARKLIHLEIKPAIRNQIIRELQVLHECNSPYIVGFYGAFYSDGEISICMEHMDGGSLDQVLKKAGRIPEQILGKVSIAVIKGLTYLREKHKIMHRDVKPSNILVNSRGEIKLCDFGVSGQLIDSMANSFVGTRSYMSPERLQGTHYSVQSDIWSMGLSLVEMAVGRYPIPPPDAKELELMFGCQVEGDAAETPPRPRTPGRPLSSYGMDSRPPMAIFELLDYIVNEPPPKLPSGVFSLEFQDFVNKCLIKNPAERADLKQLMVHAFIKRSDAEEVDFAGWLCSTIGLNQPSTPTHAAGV

[11] = target: Testis-specific serine/threonine-protein kinase 1 (Homo sapiens) (UniProt Q9BXA7); test: Binding affinity to wild-type human full length TSSK1B (M1 to Q367 residues) expressed in Escherichia coli BL21 at 1 uM by Kinomescan method relative to control; method in brief: as §1
Testis-specific serine/threonine-protein kinase 1 (Homo sapiens), sequence (Q9BXA7 whole entry, the tested form may be a part): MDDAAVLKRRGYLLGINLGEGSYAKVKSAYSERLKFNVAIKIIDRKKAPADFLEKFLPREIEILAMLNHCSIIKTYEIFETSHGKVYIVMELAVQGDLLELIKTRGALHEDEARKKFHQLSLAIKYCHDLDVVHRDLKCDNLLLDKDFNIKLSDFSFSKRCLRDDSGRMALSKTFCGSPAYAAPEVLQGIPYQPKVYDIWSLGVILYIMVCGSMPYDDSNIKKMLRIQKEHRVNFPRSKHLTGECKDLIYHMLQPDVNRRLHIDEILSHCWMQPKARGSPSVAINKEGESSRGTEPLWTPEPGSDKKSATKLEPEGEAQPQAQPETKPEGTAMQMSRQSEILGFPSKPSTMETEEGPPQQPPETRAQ

[12] = target: Focal adhesion kinase 1 (Homo sapiens) (UniProt Q05397); test: Binding affinity to wild-type human partial length FAK (D402 to R696 residues) expressed in Escherichia coli BL21 at 1 uM by Kinomescan method relative to control
[13] = target: Serine/threonine-protein kinase tousled-like 2 (Homo sapiens) (UniProt Q86UE8); test: Binding affinity to wild-type human partial length TLK2 (E424 to N749 residues) expressed in Escherichia coli BL21 at 1 uM by Kinomescan method relative to control
[14] = tested on: Mast/stem cell growth factor receptor Kit (Homo sapiens), P10721 [D816V]; test: Binding affinity to human partial length KIT D816V mutant (I571 to D952 residues) expressed in Escherichia coli BL21 at 1 uM by Kinomescan method relative to control
[15] = target: SRSF protein kinase 1 (Homo sapiens) (UniProt Q96SB4); test: Binding affinity to wild-type human full length SRPK1 (M1 to S655 residues) expressed in Escherichia coli BL21 at 1 uM by Kinomescan method relative to control; method in brief: as §1
[16] = target: STE20-like serine/threonine-protein kinase (Homo sapiens) (UniProt Q9H2G2); test: Binding affinity to wild-type human partial length SLK (S14 to A307 residues) expressed in Escherichia coli BL21 at 1 uM by Kinomescan method relative to control
[17] = target: Calcium/calmodulin-dependent protein kinase type 1B (Homo sapiens) (UniProt Q6P2M8); test: Binding affinity to wild-type human partial length CAMK1B (W9 to A311 residues) expressed in HEK293 cells at 1 uM by Kinomescan method relative to control; format: cell-based
[18] = tested on: eIF-2-alpha kinase GCN2 (Homo sapiens), Q9P2K8 [S808G]; test: Binding affinity to wild-type human partial length GCN2 kinase domain 2 (R585 to T1018 residues) S808G mutant expressed in Escherichia coli BL21 at 1 uM by Kinomescan method relative to control
[19] = target: Platelet-derived growth factor receptor alpha (Homo sapiens) (UniProt P16234); test: Binding affinity to wild-type human partial length PDGFRA (V575 to D1002 residues) expressed in HEK293 cells at 1 uM by Kinomescan method relative to control; format: cell-based
Platelet-derived growth factor receptor alpha (Homo sapiens), sequence (P16234 whole entry, the tested form may be a part): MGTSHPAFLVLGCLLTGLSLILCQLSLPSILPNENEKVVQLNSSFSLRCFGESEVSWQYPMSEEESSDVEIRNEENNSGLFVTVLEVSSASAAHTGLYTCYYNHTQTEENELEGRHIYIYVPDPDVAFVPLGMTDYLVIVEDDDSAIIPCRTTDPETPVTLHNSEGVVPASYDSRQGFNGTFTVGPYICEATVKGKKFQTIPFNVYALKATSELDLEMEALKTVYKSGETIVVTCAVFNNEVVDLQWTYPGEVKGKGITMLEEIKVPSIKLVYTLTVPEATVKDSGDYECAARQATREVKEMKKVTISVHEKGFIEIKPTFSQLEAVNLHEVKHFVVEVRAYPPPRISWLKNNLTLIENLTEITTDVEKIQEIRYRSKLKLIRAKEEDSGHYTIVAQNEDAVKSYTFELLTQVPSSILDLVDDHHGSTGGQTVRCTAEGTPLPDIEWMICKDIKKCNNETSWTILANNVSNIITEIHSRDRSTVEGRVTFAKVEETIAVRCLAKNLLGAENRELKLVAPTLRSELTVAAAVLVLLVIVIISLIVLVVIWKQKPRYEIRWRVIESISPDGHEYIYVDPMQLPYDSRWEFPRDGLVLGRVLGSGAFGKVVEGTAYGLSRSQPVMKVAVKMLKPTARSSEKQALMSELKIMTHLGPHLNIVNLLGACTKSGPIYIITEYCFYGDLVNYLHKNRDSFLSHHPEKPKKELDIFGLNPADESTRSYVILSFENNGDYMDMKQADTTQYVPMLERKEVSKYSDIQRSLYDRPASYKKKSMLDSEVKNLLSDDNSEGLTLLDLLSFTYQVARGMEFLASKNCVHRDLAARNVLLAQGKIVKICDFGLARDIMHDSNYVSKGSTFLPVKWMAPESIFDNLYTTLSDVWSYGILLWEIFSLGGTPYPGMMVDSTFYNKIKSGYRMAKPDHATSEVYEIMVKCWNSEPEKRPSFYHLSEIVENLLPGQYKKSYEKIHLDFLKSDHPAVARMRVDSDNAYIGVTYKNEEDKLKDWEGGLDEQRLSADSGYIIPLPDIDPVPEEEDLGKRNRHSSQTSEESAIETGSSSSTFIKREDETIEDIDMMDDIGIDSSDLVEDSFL

[20] = target: Inhibitor of nuclear factor kappa-B kinase subunit alpha (Homo sapiens) (UniProt O15111); test: Binding affinity to wild-type human full length IKK-alpha (M1 to E745 residues) expressed in HEK293 cells at 1 uM by Kinomescan method relative to control; format: cell-based; method in brief: as §2
[21] = target: SRSF protein kinase 2 (Homo sapiens) (UniProt P78362); test: Binding affinity to wild-type human full length SRPK2 (M1 to S686 residues) expressed in Escherichia coli BL21 at 1 uM by Kinomescan method relative to control; method in brief: as §1
[22] = target: Serine/threonine-protein kinase tousled-like 1 (Homo sapiens) (UniProt Q9UKI8); test: Binding affinity to wild-type human partial length TLK1 (K447 to A754 residues) expressed in Escherichia coli BL21 at 1 uM by Kinomescan method relative to control
[23] = target: Activin receptor type-1 (Homo sapiens) (UniProt Q04771); test: Binding affinity to wild-type human ACVR1 (C188 to C509 residues) expressed in Escherichia coli BL21 at 1 uM by Kinomescan method relative to control
[24] = target: Serine/threonine-protein kinase D1 (Homo sapiens) (UniProt Q15139); test: Binding affinity to wild-type human partial length PRKD1 (G551 to E870 residues) expressed in Escherichia coli BL21 at 1 uM by Kinomescan method relative to control
[25] = target: Cyclin-G-associated kinase (Homo sapiens) (UniProt O14976); test: Binding affinity to wild-type human partial length GAK (G13 to Y338 residues) expressed in Escherichia coli BL21 at 1 uM by Kinomescan method relative to control
Cyclin-G-associated kinase (Homo sapiens), sequence (O14976 whole entry, the tested form may be a part): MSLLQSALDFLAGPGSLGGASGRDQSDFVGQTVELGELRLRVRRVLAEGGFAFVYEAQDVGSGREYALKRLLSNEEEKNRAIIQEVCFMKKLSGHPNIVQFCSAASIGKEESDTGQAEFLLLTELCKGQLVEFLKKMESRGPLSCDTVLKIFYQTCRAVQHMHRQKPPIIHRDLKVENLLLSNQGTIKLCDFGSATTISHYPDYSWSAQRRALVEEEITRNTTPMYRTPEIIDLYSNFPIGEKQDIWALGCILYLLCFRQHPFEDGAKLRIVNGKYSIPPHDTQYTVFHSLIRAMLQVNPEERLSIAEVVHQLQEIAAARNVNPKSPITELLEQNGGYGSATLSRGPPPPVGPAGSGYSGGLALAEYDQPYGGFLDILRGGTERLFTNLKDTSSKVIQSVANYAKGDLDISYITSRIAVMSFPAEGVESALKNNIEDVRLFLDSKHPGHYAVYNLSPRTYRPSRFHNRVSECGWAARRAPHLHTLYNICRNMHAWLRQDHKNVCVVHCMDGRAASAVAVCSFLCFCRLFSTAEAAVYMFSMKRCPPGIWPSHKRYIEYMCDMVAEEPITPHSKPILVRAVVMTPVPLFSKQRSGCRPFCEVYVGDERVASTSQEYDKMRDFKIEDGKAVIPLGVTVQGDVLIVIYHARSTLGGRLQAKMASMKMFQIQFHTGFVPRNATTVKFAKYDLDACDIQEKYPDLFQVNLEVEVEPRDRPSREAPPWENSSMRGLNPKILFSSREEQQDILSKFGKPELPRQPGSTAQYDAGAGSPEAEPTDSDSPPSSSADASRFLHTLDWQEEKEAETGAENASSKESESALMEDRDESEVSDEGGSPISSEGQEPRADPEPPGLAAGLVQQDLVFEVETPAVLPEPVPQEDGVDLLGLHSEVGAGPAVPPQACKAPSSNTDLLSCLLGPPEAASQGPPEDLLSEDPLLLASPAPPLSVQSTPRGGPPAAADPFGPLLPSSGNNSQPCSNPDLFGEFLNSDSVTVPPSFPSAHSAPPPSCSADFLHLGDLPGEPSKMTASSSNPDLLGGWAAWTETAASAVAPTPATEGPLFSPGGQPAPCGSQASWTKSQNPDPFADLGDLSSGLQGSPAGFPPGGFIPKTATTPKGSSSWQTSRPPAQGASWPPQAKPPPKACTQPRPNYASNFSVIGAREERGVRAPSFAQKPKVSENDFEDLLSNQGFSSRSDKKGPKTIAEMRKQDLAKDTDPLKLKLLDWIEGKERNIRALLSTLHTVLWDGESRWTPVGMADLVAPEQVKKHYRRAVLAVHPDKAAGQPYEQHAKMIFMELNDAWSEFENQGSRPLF

Ankyrin repeat and protein kinase domain-containing protein 1 (Homo sapiens), sequence (Q8NFD2 whole entry, the tested form may be a part): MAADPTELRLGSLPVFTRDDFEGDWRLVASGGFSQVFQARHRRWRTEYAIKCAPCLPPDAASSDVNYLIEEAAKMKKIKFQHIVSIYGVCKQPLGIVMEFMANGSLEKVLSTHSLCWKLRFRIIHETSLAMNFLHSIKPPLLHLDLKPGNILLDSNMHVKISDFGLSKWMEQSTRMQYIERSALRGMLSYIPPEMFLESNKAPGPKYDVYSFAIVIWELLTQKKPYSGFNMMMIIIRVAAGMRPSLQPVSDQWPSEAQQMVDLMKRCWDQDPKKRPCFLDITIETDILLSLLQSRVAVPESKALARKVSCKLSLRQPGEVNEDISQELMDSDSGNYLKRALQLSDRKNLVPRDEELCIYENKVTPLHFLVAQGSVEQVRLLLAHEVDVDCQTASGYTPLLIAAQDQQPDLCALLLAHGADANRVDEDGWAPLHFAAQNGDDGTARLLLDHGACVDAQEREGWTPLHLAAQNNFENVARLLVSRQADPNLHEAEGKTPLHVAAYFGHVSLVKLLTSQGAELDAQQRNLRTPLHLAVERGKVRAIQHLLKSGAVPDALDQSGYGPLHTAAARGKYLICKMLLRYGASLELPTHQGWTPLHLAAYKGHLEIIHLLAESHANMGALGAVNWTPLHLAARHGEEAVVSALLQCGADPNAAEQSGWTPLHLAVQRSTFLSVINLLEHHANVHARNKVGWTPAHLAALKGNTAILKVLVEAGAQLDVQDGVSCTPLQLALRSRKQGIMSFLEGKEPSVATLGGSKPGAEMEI

| SMILES | Activity [1] [%] | Activity [2] [%] | Activity [3] [%] | Activity [4] [%] | Activity [5] [%] | Activity [6] [%] | Activity [7] [%] | Activity [8] [%] | Activity [9] [%] | Activity [10] [%] | Activity [11] [%] | Activity [12] [%] | Activity [13] [%] | Activity [14] [%] | Activity [15] [%] | Activity [16] [%] | Activity [17] [%] | Activity [18] [%] | Activity [19] [%] | Activity [20] [%] | other results |
| --- | --- | --- | --- | --- | --- | --- | --- | --- | --- | --- | --- | --- | --- | --- | --- | --- | --- | --- | --- | --- | --- |
| CCC(=O)Nc1ccc(C(=O)Nc2ccc(Nc3ncc4c(n3)N(C)c3ccc(C)cc3C(=O)N4C)cc2)cc1 | 60 | 62 | 74 | 82 | 100 | 98 | 89 | 95 | 87 | 52 | 89 | 99 | 100 | 91 | 86 | 87 | 45 | 94 | 63 | 99 | Activity [21]: 100%; Activity [22]: 99%; Activity [23]: 80%; Activity [24]: 97%; Activity [25]: 99% |
| C=CC(=O)Nc1ccc(C(=O)Nc2ccc(Nc3ncc4c(n3)N(C)c3ccc(C)cc3C(=O)N4C)cc2)cc1 | 92 | 100 | 100 | 92 | 100 | 100 | 98 | 85 | 96 | 100 | 100 | 92 | 98 | 88 | 89 | 94 | 100 | 100 | 91 | 100 | Activity [21]: 99%; Activity [22]: 94%; Activity [23]: 93%; Activity [24]: 93%; Activity [25]: 82% |
